Measured values published in ChEMBL document CHEMBL1800065, “Enhanced stability and intracellular accumulation of quercetin by protection of the chemically or metabolically susceptible hydroxyl groups with a pivaloxymethyl (POM) promoiety” (J Med Chem, 2010).
Converted amounts (≈) assume the structure as drawn. The source made the active and inactive calls. No cut-off for these calls is given here.

Tests used:
MCF7 [1] = test: Antiproliferative activity against human MCF7 cells after 24 hrs by MTT assay; format: functional, cell-based; conditions: MCF7, 24 h
Outline: (§1)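 Cells seeded at 5 × 10³ per well in complete DMEM and grown 1 day at 37 °C, 5% CO₂. Compounds in DMSO diluted to 0.1–50 μM in medium, no ascorbic acid added. […] Each experiment run in triplicate and repeated three times.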

HCT-116 [2] = test: Cellular uptake in human HCT116 cells assessed a bright fluorescence light at 5 uM after 1 hr by fluorescence microscopic analysis; format: ADME, cell-based; conditions: hct-116, 1 h
Huh-7 [3] = test: Cellular uptake in human HuH7 cells assessed as compound remaining in culture media at 10 uM after 1 hrs by HPLC-mass spectrophotometric analysis; format: ADME, cell-based; conditions: huh-7, 1 h
MCF7 [4] = test: Cell cycle arrest in human MCF7 cells assessed as increase in apoptotic cells in sub-G1 phase at 30 uM after 14 hrs by propidium iodide staining based flow cytometric analysis relative to quercetin; format: functional
MCF7 [5] = test: Cellular uptake in human MCF7 cells assessed as compound remaining in culture media at 10 uM after 1 hr by HPLC-mass spectrophotometric analysis; format: ADME, cell-based; conditions: mcf7, 1 h
Outline: (§2)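 Cells (MCF-7 or Huh-7) seeded at 10⁵ cells/well and grown 24 h (37 °C, 5% CO₂), then exposed to 10 μM compound. Media and washed, trypsinised, sonicated and filtered lysates analysed by HPLC at 1 and 12 h. Peaks collected and identified by MALDI-TOF MS; content given as percentage of integrated HPLC peak area.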

HCT-116 [6] = test: Cellular uptake in human HCT116 cells assessed a bright fluorescence light at 5 uM after 12 hrs by fluorescence microscopic analysis; format: ADME, cell-based; conditions: hct-116, 12 h
MCF7 [7] = test: Cell cycle arrest in human MCF7 cells assessed as decrease in accumulation at G0/G1 phase at 30 uM after 12 hrs by propidium iodide staining based flow cytometric analysis relative to quercetin; format: functional; parameters: scale not given: the % may be the effect or the level left
Outline: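 MCF-7 cells seeded in 35 mm dishes at 10⁵ cells and grown 12 h at 37 °C, 5% CO₂. Treated 12 h with conjugate at 30 μM, quercetin or 1% DMSO control. Propidium iodide staining, flow cytometry, percentage of cells in each phase.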

MCF7 [8] = test: Cellular uptake in human MCF7 cells assessed as compound remaining in culture media at 10 uM after 12 hrs by HPLC-mass spectrophotometric analysis; format: ADME, cell-based; conditions: mcf7, 12 h; outline: as §2
MCF7 [9] = test: Cell cycle arrest in human MCF7 cells assessed as increase in accumulation at S phase at 30 uM after 14 hrs by propidium iodide staining based flow cytometric analysis relative to quercetin; format: functional
HCT-116 [10] = test: Antiproliferative activity against human HCT116 cells after 24 hrs by MTT assay in presence of antioxidative stabilizer ascorbic acid; format: functional, cell-based
Outline: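 HCT116 cells seeded at 5 × 10³ cells/well in complete DMEM and grown 1 day (37 °C, 5% CO₂). Compounds were dissolved in DMSO and diluted to 0.1–50 μM in medium containing ascorbic acid. Viability read by MTT after 24 h; triplicate wells, three independent repeats.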

DU-145 = test: Antiproliferative activity against human DU145 cells after 24 hrs by MTT assay; format: functional, cell-based; conditions: DU-145, 24 h; outline: as §1
[11] = Chemical stability of the compound in buffer at pH 2 assessed as half life by HPLC analysis; format: physicochemical
Outline: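 Compound incubated in pH 2.0 buffer without antioxidant stabiliser. Remaining parent followed by HPLC to derive the half-life.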

[12] = Aqueous solubility of the compound in PBS assessed as forward light scattering by compound by microplate neplhelometric analysis; format: physicochemical
Outline: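 Nephelometric solubility. DMSO stocks diluted in PBS (pH 7.4), 1% DMSO final, to 5–500 μM. Forward light scattering read in microplates to find the highest concentration free of scatter.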

HS27 = test: Antiproliferative activity against human HS27 cells after 24 hrs by MTT assay; format: cell-based; conditions: HS27, 24 h; outline: as §1
[13] = Chemical stability of the compound in PBS buffer at pH 7.4 assessed as half life by HPLC analysis; format: physicochemical
Outline: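 Compound at 50 μM in PBS pH 7.4 at 37 °C, no stabilizer. Aliquots taken at 0–360 min and analysed by C-18 reverse-phase HPLC with UV detection at 340 nm and an acetonitrile/0.1% formic acid gradient. Half-life derived from the time course.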

HCT-116 [14] = test: Antiproliferative activity against human HCT116 cells after 24 hrs by MTT assay; format: functional, cell-based; conditions: HCT-116, 24 h; outline: as §1
[15] = Solubility of the compound in cell-free DMEM media assessed as forward light scattering by compound by microplate neplhelometric analysis in presence of FBS; format: physicochemical; conditions: cell-free DMEM medium with FBS
Outline: (§3)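 Stocks in DMSO diluted to final 5–500 μM in DMEM, with or without FBS, at 1% DMSO. Forward light scattering measured by laser microplate nephelometry; solubility limit taken from the onset of scattering.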

Huh-7 [16] = test: Cellular uptake in human HuH7 cells assessed as compound remaining in cell lysate at 10 uM after 1 hr by HPLC-mass spectrophotometric analysis; format: ADME, cell-based; conditions: huh-7, 1 h
MCF7 [17] = test: Cellular uptake in human MCF7 cells assessed as compound remaining in cell lysates at 10 uM after 12 hr by HPLC-mass spectrophotometric analysis; format: ADME, cell-based, Lysate; conditions: mcf7, 12 h; outline: as §2
[18] = Chemical stability of the compound in cell-free DMEM culture media assessed as half life by HPLC analysis in presence of FBS; format: physicochemical; conditions: cell-free DMEM culture medium with FBS
Outline: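 50 μM in FBS-supplemented DMEM, diluted from 10 mM DMSO stock, no ascorbic acid, cell-free, 37 °C and 5% CO₂. Media sampled at time points up to 24 h and stored at −80 °C. Half-life determined by HPLC.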

[19] = Solubility of the compound in DMEM media assessed as forward light scattering by compound by microplate neplhelometric analysis; format: physicochemical; conditions: DMEM medium; outline: as §3
MCF7 [20] = test: Cellular uptake in human MCF7 cells assessed as compound remaining in cell lysates at 10 uM after 1 hr by HPLC-mass spectrophotometric analysis; format: ADME, cell-based, Lysate; conditions: mcf7, 1 h; outline: as §2
HCT-116 [21] = test: Cellular uptake in human HCT116 cells assessed a bright fluorescence light at 5 uM after 12 hr by fluorescence microscopic analysis in presence of P-glycoprotein inhibitor verapamil; format: ADME, cell-based; conditions: hct-116, 12 h
HCT-116 [22] = test: Cellular uptake in human HCT116 cells assessed a bright fluorescence light at 5 uM after 12 hr by fluorescence microscopic analysis in presence of […]; format: ADME, cell-based; conditions: hct-116, 12 h
[23] = Permeability of the compound measured on donor plate of PAMPA membrane at 50 uM after 1 hr by HPLC analysis; format: ADME
Outline: (§4)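 Precoated PVDF PAMPA plate warmed to room temperature for 30 min. Donor held 50 μM compound in PBS with 5% DMSO; acceptor held PBS. Assembly incubated at room temperature for 1 and 5 h. Donor and acceptor aliquots analysed by HPLC; distribution given as percentage of integrated peak area.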

[24] = Permeability of the compound measured on donor plate of PAMPA membrane at 50 uM after 5 hrs by HPLC analysis; format: ADME; outline: as §4
[25] = Permeability of the compound measured on acceptor plate of PAMPA membrane at 50 uM after 1 hr by HPLC analysis; format: ADME; outline: as §4
[26] = Permeability of the compound measured on acceptor plate of PAMPA membrane at 50 uM after 5 hrs by HPLC analysis; format: ADME; outline: as §4
[27] = Half life in blood of cancer patient at 400 mg/kg, iv by HPLC analysis; format: ADME, organism-based; parameters: dose 400 mg/kg, route intravenous; conditions: human
[28] = Chemical stability of the compound in water assessed as half life by HPLC analysis; format: physicochemical
MCF7 [29] = test: Cellular uptake in human MCF7 cells assessed as formation of oxidised quercetin in cell lysates at 10 uM after 12 hrs by HPLC-mass spectrophotometric analysis; conditions: mcf7, 12 h
MCF7 [30] = test: Cell cycle arrest in human MCF7 cells assessed as increase in accumulation at S phase at 50 uM after 14 hrs by propidium iodide staining based flow cytometric analysis relative to untreated control; format: functional
Huh-7 [31] = test: Cellular uptake in human HuH7 cells assessed as methyl-quercetin accumulation at 10 uM after 12 hrs by HPLC-mass spectrophotometric analysis; format: ADME, cell-based; conditions: huh-7, 12 h; outline: as §2
MCF7 [32] = test: Cellular uptake in human MCF7 cells assessed as formation of quercetin glucuronide in cell lysates at 10 uM after 12 hrs by HPLC-mass spectrophotometric analysis; conditions: mcf7, 12 h
Huh-7 [33] = test: Cellular uptake in human HuH7 cells assessed as quercetin-sulphate accumulation at 10 uM after 12 hrs by HPLC-mass spectrophotometric analysis; format: ADME, cell-based; conditions: huh-7, 12 h; outline: as §2
MCF7 [34] = test: Cellular uptake in human MCF7 cells assessed as formation of quercetin sulphate in cell lysates at 10 uM after 12 hrs by HPLC-mass spectrophotometric analysis; conditions: mcf7, 12 h
Huh-7 [35] = test: Cellular uptake in human HuH7 cells assessed as intracellular accumulation at 10 uM after 12 hrs by HPLC-mass spectrophotometric analysis; format: ADME, cell-based; conditions: huh-7, 12 h; outline: as §2
MCF7 [36] = test: Cell cycle arrest in human MCF7 cells assessed as decrease in accumulation at G0/G1 phase at 50 uM after 12 hrs by propidium iodide staining based flow cytometric analysis relative to untreated control; format: functional; parameters: scale not given: the % may be the effect or the level left
MCF7 [37] = test: Cellular uptake in human MCF7 cells assessed as formation of methylated quercetin in cell lysates at 10 uM after 12 hrs by HPLC-mass spectrophotometric analysis; conditions: mcf7, 12 h

Structure (SMILES) | EC50 (MCF7 [1]) [µM] | Drug uptake (HCT-116 [2]) | Drug uptake (MCF7 [5]) [%] | Drug uptake (HCT-116 [6]) | Drug uptake (MCF7 [8]) [%] | Activity (HCT-116 [10]) | EC50 (DU-145) [µM] | half-life [11] [h] | solubility kinetic [12] [µM] | EC50 (HS27) [µM] | half-life [13] [h] | EC50 (HCT-116 [14]) [µM] | solubility kinetic [15] [µM] | Drug uptake (MCF7 [17]) [%] | half-life [18] [h] | solubility kinetic [19] [µM] | permeability [23] [%] | permeability [24] [%] | permeability [25] [%] | permeability [26] [%] | further results
CC(C)(C)C(=O)OCOc1cc(O)c2c(=O)c(O)c(-c3ccc(O)c(O)c3)oc2c1 | 20 | Active | 62 | Active | 12 | Active | 10 | 7 | 5 (≈ 2.08 µg/mL) | > 100 | > 72 | 36 | 200 | 4 | 4 | 50 (≈ 20.8 µg/mL) | – | – | – | – | Drug uptake (Huh-7 [3]): Active; Activity (MCF7 [4]): Active; Activity (MCF7 [7]): 10%; Activity (MCF7 [9]): 120%; Drug uptake (Huh-7 [16]): Active; Drug uptake (MCF7 [20]): 21%
CC(C)(C)C(=O)OCOc1c(-c2ccc(O)c(O)c2)oc2cc(O)cc(O)c2c1=O | > 100 | Not Active | – | Not Active | – | – | > 100 | 20 | 100 (≈ 41.6 µg/mL) | > 100 | > 72 | > 100 | > 400 | – | 52 | 100 (≈ 41.6 µg/mL) | 87 | 74 | 0 | 0 | Drug uptake (HCT-116 [21]): Not Active; Drug uptake (HCT-116 [22]): Not Active
O=C(O)CNC(=O)Oc1cc(-c2oc3cc(O)cc(O)c3c(=O)c2O)ccc1O [QC-12] | – | – | – | – | – | – | – | 3 | > 400 | – | 10 | – | > 400 | – | 0.8 | > 400 | 6 | 18 | 55 | 40 | half-life [27]: 0.39 h; half-life [28]: 16.9 h
O=c1c(O)c(-c2ccc(O)c(O)c2)oc2cc(O)cc(O)c12 [QUERCETIN] | > 100 | Active | 5 | Not Active | 5 | inactive | > 100 | 7 | 100 (≈ 30.2 µg/mL) | > 100 | 10 | > 100 | – | 17 | < 0.5 | – | 45 | 8 | 16 | 6 | Drug uptake (MCF7 [29]): Active; Activity (MCF7 [30]): 78%; Drug uptake (Huh-7 [31]): < 5%; Drug uptake (MCF7 [32]): Active; Drug uptake (Huh-7 [33]): < 5%; Drug uptake (MCF7 [34]): Active; Drug uptake (Huh-7 [35]): Not Active; Activity (MCF7 [36]): 21%; Drug uptake (MCF7 [37]): Active; Drug uptake (MCF7 [20]): 7%
